How the values were obtained:
Candida albicans = test: Antifungal activity against Candida albicans SKF 2270 assessed as growth inhibition by agar dilution method; type: functional
Klebsiella pneumoniae = test: Antibacterial activity against Klebsiella pneumoniae ATCC 10031 assessed as growth inhibition after 24 hrs by dilution tube method; type: functional; details: ATCC 10031, 24 h
How it was run: (§1)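 Broth tube dilution in Tryptone Soya Broth, duplicate tubes at each concentration. MIC (μg/ml) was the highest dilution preventing visible growth. Nitrofurantoin run under the same conditions.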

Histoplasma capsulatum = test: Antifungal activity against Histoplasma capsulatum RNSH Hi-70 1/2 assessed as growth inhibition by agar dilution method; type: functional
Escherichia coli = test: Antibacterial activity against Escherichia coli 114 assessed as growth inhibition after 24 hrs by dilution tube method; type: functional; details: Escherichia coli, 114, 24 h; how it was run: as §1
Trichophyton rubrum = test: Antifungal activity against Trichophyton rubrum 252 CSTM assessed as growth inhibition by agar dilution method; type: functional
Pseudomonas aeruginosa = test: Antibacterial activity against Pseudomonas aeruginosa ATCC 10145 assessed as growth inhibition after 24 hrs by dilution tube method; type: functional; details: ATCC 10145, 24 h; how it was run: as §1
[1] = tested on: Trichophyton mentagrophytes; test: Antifungal activity against Trichophyton mentagrophytes A-280 USPHS assessed as growth inhibition by agar dilution method; type: functional
Nannizzia gypsea = test: Antifungal activity against Microsporum gypseum 153 CSTM assessed as growth inhibition by agar dilution method; type: functional
Enterococcus faecalis = test: Antibacterial activity against Streptococcus faecalis ATCC 10541 assessed as growth inhibition after 24 hrs by dilution tube method; type: functional; details: ATCC 10541, 24 h; how it was run: as §1
Salmonella typhi = test: Antibacterial activity against Salmonella typhi 115 assessed as growth inhibition after 24 hrs by dilution tube method; type: functional, Salmonella enterica subsp. enterica serovar Typhi; details: Salmonella enterica, 115, 24 h
How it was run: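 Dilution tube method in Tryptone Soya Broth; MIC (μg/ml) taken as highest dilution preventing visible growth; duplicates at every concentration; nitrofurantoin reference run under same conditions.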

Microsporum canis = test: Antifungal activity against Microsporum canis VM-200 USPHS assessed as growth inhibition by agar dilution method; type: functional
[2] = tested on: Agrobacterium tumefaciens; test: Antibacterial activity against Agrobacterium tumefaciens NRRL B-36 assessed as growth inhibition after 24 hrs by dilution tube method; type: functional; details: NRRL B-36, 24 h; how it was run: as §1
[3] = tested on: Mycobacterium tuberculosis; test: Antibacterial activity against Mycobacterium tuberculosis H37Rv assessed as growth inhibition by serial dilution method; type: functional
How it was run: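 M. tuberculosis H37Rv maintained on Lowenstein–Jensen medium; tested in Youman's medium by serial dilution.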

Staphylococcus aureus = test: Antibacterial activity against Staphylococcus aureus ATCC 6538 assessed as growth inhibition after 24 hrs by dilution tube method; type: functional; details: ATCC 6538, 24 h; how it was run: as §1
Cryptococcus neoformans = test: Antifungal activity against Cryptococcus neoformans 103 assessed as growth inhibition by agar dilution method; type: functional

Structure (SMILES)	MIC (Candida albicans)	MIC (Klebsiella pneumoniae)	MIC (Histoplasma capsulatum)	MIC (Escherichia coli)	MIC (Trichophyton rubrum)	MIC (Pseudomonas aeruginosa)	MIC [1]	MIC (Nannizzia gypsea)	MIC (Enterococcus faecalis)	MIC (Salmonella typhi)	MIC (Microsporum canis)	MIC [2]	MIC [3]	MIC (Staphylococcus aureus)	MIC (Cryptococcus neoformans)
C[N+](C)(CCCCCCCOc1c(Br)cc(Br)cc1Br)Cc1ccc(Br)o1.[Br-]	> 200 µg/mL	2 µg/mL	> 200 µg/mL	> 200 µg/mL	> 200 µg/mL	2 µg/mL	> 200 µg/mL	> 200 µg/mL	4 µg/mL	> 200 µg/mL	> 200 µg/mL	7.5 µg/mL	25 µg/mL	3 µg/mL	5 µg/mL
C[N+](C)(CCOc1ccc(Cl)cc1Cl)Cc1ccc([N+](=O)[O-])o1.[Br-]	> 200 µg/mL	100 µg/mL	> 200 µg/mL	> 200 µg/mL	> 200 µg/mL	100 µg/mL	> 200 µg/mL	> 200 µg/mL	> 200 µg/mL	> 200 µg/mL	> 200 µg/mL	> 200 µg/mL	> 200 µg/mL	200 µg/mL	> 200 µg/mL
Cc1ccc(C[N+](C)(C)CCCCCCOc2c(Br)cc(Br)cc2Br)o1.[Br-]	> 200 µg/mL	5 µg/mL	75 µg/mL	> 200 µg/mL	> 200 µg/mL	2.5 µg/mL	> 200 µg/mL	> 200 µg/mL	7.5 µg/mL	75 µg/mL	> 200 µg/mL	25 µg/mL	10 µg/mL	5 µg/mL	10 µg/mL
Cc1ccc(C[N+](C)(C)CCCCOc2cc(C)c(Cl)cc2C(C)C)o1.[Br-]	50 µg/mL	5 µg/mL	100 µg/mL	> 200 µg/mL	> 200 µg/mL	5 µg/mL	50 µg/mL	> 200 µg/mL	25 µg/mL	100 µg/mL	25 µg/mL	50 µg/mL	10 µg/mL	25 µg/mL	25 µg/mL
Cc1cc(OCCCCCCCC[N+](C)(C)Cc2ccc(Br)o2)c(C(C)C)cc1Cl.Cc1ccc(S(=O)(=O)[O-])cc1	> 200 µg/mL	100 µg/mL	> 200 µg/mL	> 200 µg/mL	200 µg/mL	25 µg/mL	200 µg/mL	200 µg/mL	100 µg/mL	> 200 µg/mL	100 µg/mL	100 µg/mL	25 µg/mL	100 µg/mL	50 µg/mL
Cc1cc(OCCCCCCCC[N+](C)(C)Cc2ccc([N+](=O)[O-])o2)c(C(C)C)cc1Cl.[Br-]	> 200 µg/mL	2 µg/mL	> 200 µg/mL	> 200 µg/mL	> 200 µg/mL	1 µg/mL	> 200 µg/mL	> 200 µg/mL	3 µg/mL	> 200 µg/mL	> 200 µg/mL	4 µg/mL	7.5 µg/mL	2 µg/mL	4 µg/mL
Cc1cc(OCCCCCCC[N+](C)(C)Cc2ccc(Br)o2)c(C(C)C)cc1Cl.[Br-]	50 µg/mL	7.5 µg/mL	> 200 µg/mL	> 200 µg/mL	> 200 µg/mL	3 µg/mL	> 200 µg/mL	> 200 µg/mL	7.5 µg/mL	> 200 µg/mL	> 200 µg/mL	7.5 µg/mL	7.5 µg/mL	10 µg/mL	25 µg/mL
Cc1cc(OCC[N+](C)(C)Cc2ccc(Br)o2)c(C(C)C)cc1Cl.[Br-]	> 200 µg/mL	25 µg/mL	50 µg/mL	> 200 µg/mL	> 200 µg/mL	5 µg/mL	100 µg/mL	> 200 µg/mL	25 µg/mL	100 µg/mL	100 µg/mL	25 µg/mL	10 µg/mL	9 µg/mL	50 µg/mL
Cc1cc(OCCCCCCCCCCCC[N+](C)(C)Cc2ccc([N+](=O)[O-])o2)c(C(C)C)cc1Cl.Cc1ccc(S(=O)(=O)[O-])cc1	> 200 µg/mL	200 µg/mL	> 200 µg/mL	> 200 µg/mL	> 200 µg/mL	50 µg/mL	> 200 µg/mL	> 200 µg/mL	200 µg/mL	> 200 µg/mL	> 200 µg/mL	> 200 µg/mL	100 µg/mL	200 µg/mL	100 µg/mL
C[N+](C)(CCCCCCCCCCOc1c(Br)cc(Br)cc1Br)Cc1ccc(Br)o1.[Br-]	> 200 µg/mL	3 µg/mL	> 200 µg/mL	> 200 µg/mL	> 200 µg/mL	2 µg/mL	> 200 µg/mL	> 200 µg/mL	4 µg/mL	> 200 µg/mL	> 200 µg/mL	7.5 µg/mL	50 µg/mL	10 µg/mL	4 µg/mL

Reference: ChEMBL document CHEMBL3244174, “Synthesis and biological activity of some new furan quaternary salts” (J Med Chem, 1977)
